The values that follow come from ChEMBL document CHEMBL3046350, “Design, synthesis and herbicidal activity of new iron chelating motifs for HPPD-inhibitors” (Bioorg Med Chem, 2009).

Where only a bound is given, the exact number is not on record here.

The test system of one assay is Abutilon theophrasti. Put plainly: Herbicidal activity against Abutilon theophrasti (velvetleaf) assessed as reduction in plant growth measured 21 days after compound post-emergence spray application. Format: functional. In outline: (§1)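 GR50 = rate giving 50% growth reduction, scored 21 days after postemergence spray. Application rates are expressed in kg/ha.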
A further assay relates to Chenopodium album. Put plainly: Herbicidal activity against Chenopodium album assessed as reduction in plant growth measured 21 days after compound post-emergence spray application. Format: functional. A digest of the protocol:
as §1

Assay [1] deals with T1, 4-hydroxyphenylpyruvate dioxygenase (Arabidopsis thaliana, UniProt P93836).
T1 sequence (P93836 whole entry): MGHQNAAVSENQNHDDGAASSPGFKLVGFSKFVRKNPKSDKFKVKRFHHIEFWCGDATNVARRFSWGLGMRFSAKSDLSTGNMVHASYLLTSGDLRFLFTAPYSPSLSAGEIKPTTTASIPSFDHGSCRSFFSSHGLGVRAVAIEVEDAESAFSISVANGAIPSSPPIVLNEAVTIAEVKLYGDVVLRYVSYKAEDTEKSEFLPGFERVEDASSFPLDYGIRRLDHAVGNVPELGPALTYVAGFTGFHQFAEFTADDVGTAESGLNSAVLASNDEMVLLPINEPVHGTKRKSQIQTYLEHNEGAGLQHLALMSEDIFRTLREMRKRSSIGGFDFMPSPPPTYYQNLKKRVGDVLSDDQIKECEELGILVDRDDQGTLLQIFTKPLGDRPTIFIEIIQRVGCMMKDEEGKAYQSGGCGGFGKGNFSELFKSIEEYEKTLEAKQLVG
Kind of assay: Inhibition of Arabidopsis thaliana 4-hydroxyphenylpyruvate dioxygenase. In outline:
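Recombinant Arabidopsis thaliana HPPD enzyme, assayed by a previously published method.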

Another assay concerns Echinochloa crus-galli. Put plainly: Herbicidal activity against Echinochloa crus-galli (barnyard grass) assessed as reduction in plant growth measured 21 days after compound post-emergence spray application. In kind it is functional. A digest of the protocol: as §1
A further assay concerns Centaurea cyanus. Kind of assay: Herbicidal activity against Centaurea cyanus assessed as reduction in plant growth measured 21 days after compound post-emergence spray application. Format: functional.
The test system of another assay is Setaria italica. Kind of assay: Herbicidal activity against Setaria italica assessed as reduction in plant growth measured 21 days after compound post-emergence spray application. Format: functional.

With `CCOc1c(S(=O)(=O)CC)ccc(C(=O)c2c(C)nc(-c3ccc(Cl)cc3Cl)n2O)c1Cl`, the GR50 in the assay with Abutilon theophrasti, in the assay on Chenopodium album and with Echinochloa crus-galli was over 0.5 kg/ha throughout. In assay [1], this compound gave an IC50 of over 20 µM.

On to `CSc1ccc(C(=O)/C(=N\O)C(C)=O)c(C)c1Cl`, for which the GR50 in the assay on Centaurea cyanus, with Setaria italica and in the assay on Echinochloa crus-galli was over 3 kg/ha throughout. The same compound yielded an IC50 in assay [1] of over 20 µM.

With `Cc1nc(C)n(O)c1C(=O)c1ccc(S(C)(=O)=O)cc1Cl`, the GR50 in the assay on Abutilon theophrasti, in the assay on Chenopodium album and in the assay with Echinochloa crus-galli was over 0.5 kg/ha in each case. Further, in assay [1], the IC50 is over 20 µM.

Regarding `CC(=O)/C(=N/O)C(=O)c1ccc(S(C)(=O)=O)c(C2=NOCC2)c1Cl`, the GR50 is listed as over 3 kg/ha with Centaurea cyanus, over 3 kg/ha in the assay on Setaria italica and 2.5 kg/ha in the assay on Echinochloa crus-galli. The IC50 in assay [1] came out at 13 µM.

In the case of `CCOc1c(S(=O)(=O)CC)ccc(C(=O)c2c(C)nc(-c3cccs3)n2O)c1Cl`, the GR50 in the assay with Abutilon theophrasti, in the assay on Chenopodium album and in the assay on Echinochloa crus-galli was over 3 kg/ha in each case. The IC50 in assay [1] is over 20 µM.

For the compound `CCOc1c(S(=O)(=O)CC)ccc(C(=O)c2c(C)nc(CC)n2O)c1Cl`, the GR50 with Abutilon theophrasti is listed as over 0.5 kg/ha; in the assay on Chenopodium album, 0.2 kg/ha; in the assay with Echinochloa crus-galli, over 0.5 kg/ha. The compound further registered an IC50 in assay [1] of 0.071 µM.

As for `Cc1[nH]n(C)c(=O)c1C(=O)c1ccc(S(C)(=O)=O)c(C2=NOCC2)c1Cl`, the GR50 in the assay with Abutilon theophrasti, in the assay on Chenopodium album and with Echinochloa crus-galli was under 0.01 kg/ha in each case. This compound also showed an IC50 in assay [1] of 0.19 µM.

Consider `COc1c(S(C)(=O)=O)ccc(C(=O)/C(=N\O)C(C)=O)c1C`, for which the GR50 in the assay with Centaurea cyanus, in the assay on Setaria italica and in the assay on Echinochloa crus-galli was over 3 kg/ha in each case. In addition, the IC50 in assay [1] was over 20 µM.

In the case of `CCOc1c(S(=O)(=O)CC)ccc(C(=O)c2c(C)nc(-c3ccccc3)n2O)c1Cl`, the GR50 in the assay on Abutilon theophrasti, in the assay on Chenopodium album and in the assay on Echinochloa crus-galli was over 0.5 kg/ha each time. Moreover, the IC50 in assay [1] was over 20 µM.

Take `CCOc1c(S(=O)(=O)CC)ccc(C(=O)c2c(C)[n+]([O-])c(C)n2O)c1Cl`: the GR50 with Abutilon theophrasti, in the assay on Chenopodium album and in the assay on Echinochloa crus-galli was over 3 kg/ha in each case. For the same compound, in assay [1], 0.19 µM corresponded to half-maximal inhibition (IC50).

Consider `CSc1ccc(C(=O)c2c(C)nc(C)n2O)c(C)c1Cl`, for which the GR50 in the assay on Abutilon theophrasti, with Chenopodium album and with Echinochloa crus-galli was over 0.5 kg/ha each time. The IC50 in assay [1] is over 20 µM.

As to `CCOc1c(S(=O)(=O)CC)ccc(C(=O)c2c(C)nc(C)n2O)c1Cl`, the GR50 was determined as 0.1 kg/ha in the assay with Abutilon theophrasti, 0.05 kg/ha in the assay with Chenopodium album and 0.5 kg/ha with Echinochloa crus-galli. Moreover, the IC50 in assay [1] amounted to 0.048 µM.

Consider `CCOc1c(S(=O)(=O)CC)ccc(C(=O)/C(=N\O)C(C)=O)c1Cl`, for which the GR50 in the assay on Centaurea cyanus, with Setaria italica and with Echinochloa crus-galli was over 3 kg/ha throughout. The IC50 in assay [1] is 20 µM.

In the case of `Cc1nc(C)n(O)c1C(=O)c1ccc(S(C)(=O)=O)c(C2=NOCC2)c1Cl`, the GR50 was over 3 kg/ha in the assay with Abutilon theophrasti, 0.3 kg/ha in the assay on Chenopodium album and 2 kg/ha in the assay with Echinochloa crus-galli. This compound also had an IC50 in assay [1] of 0.036 µM.

`Cc1cc(C)c(C(=O)c2c(C)nc(C)n2O)c(C)c1`: the GR50 with Abutilon theophrasti, in the assay on Chenopodium album and in the assay with Echinochloa crus-galli was over 3 kg/ha each time. Besides, in assay [1], the IC50 was over 20 µM.

As to `CCOc1c(S(=O)(=O)CC)ccc(C(=O)c2c(C)nc(C(C)C)n2O)c1Cl`, the values for the GR50 with Abutilon theophrasti, in the assay on Chenopodium album and in the assay on Echinochloa crus-galli were over 3 kg/ha, 1.5 kg/ha and over 3 kg/ha, respectively. The same compound had an IC50 in assay [1] of 0.043 µM.

Regarding `Cc1nc(C)n(O)c1C(=O)c1ccc(S(C)(=O)=O)c2ncccc12`, the GR50 in the assay with Abutilon theophrasti, in the assay with Chenopodium album and in the assay with Echinochloa crus-galli was over 1 kg/ha throughout. The same compound came in with an IC50 in assay [1] of over 20 µM.

Turning to `CCOc1c(S(=O)(=O)CC)ccc(C(=O)c2c(C)nc(-c3cccn3C)n2O)c1Cl`, the GR50 in the assay on Abutilon theophrasti, in the assay on Chenopodium album and in the assay with Echinochloa crus-galli was over 3 kg/ha each time. This compound also displayed an IC50 in assay [1] of over 20 µM.

Take `CCOc1c(S(=O)(=O)CC)ccc(C(=O)c2c(C)ncn2O)c1Cl`: the GR50 with Abutilon theophrasti is over 0.5 kg/ha; in the assay with Chenopodium album, 0.4 kg/ha; in the assay with Echinochloa crus-galli it was over 0.5 kg/ha. In assay [1], this compound yielded an IC50 of 20 µM.

Turning to `COc1c(S(C)(=O)=O)ccc(C(=O)c2c(C)nc(C)n2O)c1C`, the GR50 was 0.7 kg/ha in the assay on Abutilon theophrasti, 0.06 kg/ha in the assay with Chenopodium album and over 1 kg/ha in the assay with Echinochloa crus-galli. This compound also yielded an IC50 in assay [1] of 18 µM.
